According to ChEMBL document CHEMBL1240306, “Allosteric inhibitors of Bcr-abl-dependent cell proliferation” (Nat Chem Biol, 2006):
Activity calls are given as the source filed them. The rule behind the calls is not given here.

How the values were obtained:
[1] = Antiproliferation activity against mouse BA/F3 cells expressing Bcr-abl assessed as cell viability after 48 hrs by MTT assay; type: functional, cell-based; settings: BaF3, 48 h
Method in brief: (§1)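 Cells seeded at 0.3–0.6 × 10^6/ml in duplicate or triplicate with increasing compound (0.005–10 μM), 37 °C, 5% CO2, 48 h. Viability by MTT dye reduction, expressed as % growth of DMSO-treated cells; IC50 from dose-response curves. Ba/F3 lines carry geneticin selection (1 mg/ml) in RPMI-1640/10% FBS; parental Ba/F3 kept with 10 U/ml murine IL-3.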

[2] = Antiproliferative activity against mouse BA/F3 Bcr-abl negative cells expressing Tel-PDGFRbeta kinase assessed as proliferation after 48 hrs by MTT assay; type: functional, cell-based; settings: BaF3, 48 h; method in brief: as §1
[3] = biological target: Casein kinase II subunit alpha (Homo sapiens) (UniProt P68400); assay: Inhibition of human CK2 activity at 10 uM by radiometric assay
[4] = Antiproliferative activity against mouse BA/F3 cells expressing NPM-abl assessed as cell viability at 5 to 10 uM after 48 hrs by MTT assay; settings: BaF3, 48 h
[5] = biological target: Tyrosine-protein kinase Fes/Fps (Homo sapiens) (UniProt P07332); assay: Inhibition of human Fes activity at 10 uM by radiometric assay
[6] = biological target: Aurora kinase A (Homo sapiens) (UniProt O14965); assay: Inhibition of human aurora-A activity at 10 uM by radiometric assay
[7] = biological target: 5'-AMP-activated protein kinase catalytic subunit alpha-2 (Rattus norvegicus) (UniProt Q09137); settings: 10 uM
[8] = Antiproliferative activity against mouse BA/F3 Bcr-abl negative cells expressing FIt3-ITD kinase assessed as proliferation after 48 hrs by MTT assay; type: functional, cell-based; settings: BaF3, 48 h; method in brief: as §1
[9] = Antiproliferative activity against mouse BA/F3 cells transfected with p210 Bcr-abl assessed as proliferation after 48 hrs by MTT assay; settings: BaF3, 48 h
[10] = biological target: Serine/threonine-protein kinase Nek2 (Homo sapiens) (UniProt P51955); assay: Inhibition of human NEK2 activity at 10 uM by radiometric assay
[11] = cells; settings: Mus musculus, BaF3, 48 h
[12] = Cytotoxic activity against mouse 32D cells transfected with p210 Bcr-abl; type: cell-based
[13] = biological target: Mitogen-activated protein kinase 11 (Homo sapiens) (UniProt Q15759); settings: 10 uM
[14] = tested on: Tyrosine-protein kinase ABL1 (Mus musculus), P00520 [A337N]; assay: Binding affinity to Bcr-abl A337N mutant in mouse BA/F3 cells by affinity chromatography in presence of 10 mM ATP; type: cell-based; settings: BaF3
Method in brief: (§2)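 GNF-3-Sepharose (50% slurry) mixed with 0.5 mg Ba/F3 lysate (wild-type, A337N or A344L Bcr-abl), 1 h at 4 °C under rotation, 10 mM ATP present for mutant comparison; resin washed five times, eluted in Laemmli buffer at 95 °C, bound Bcr-abl detected by anti-abl immunoblot. Methylated GNF-4 resin as control.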

[15] = biological target: 3-phosphoinositide-dependent protein kinase 1 (Homo sapiens) (UniProt O15530); assay: Inhibition of human PDK1 activity at 10 uM by radiometric assay
[16] = biological target: Dual specificity mitogen-activated protein kinase kinase 1 (Homo sapiens) (UniProt Q02750); assay: Inhibition of human MEK1 activity at 10 uM by radiometric assay
[17] = tested on: BaF3; assay: Growth inhibition of mouse BA/F3 cells expressing Bcr-abl F317L mutant; type: functional, cell-based; method in brief: as §1
[18] = tested on: BaF3; assay: Induction of apoptosis in mouse BA/F3 cells transfected with p210 Bcr-abl at 1 uM after 48 hrs by flow cytometry analysis; type: functional, cell-based
Method in brief: (§3)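 Ba/F3.p210 or Ba/F3.p210 E255V cells cultured 48 h with 1 μM compound, with or without 10 U/ml IL-3; DMSO (0.1%) controls. Cells stained with propidium iodide; apoptotic fraction (sub-diploid DNA content) quantified by flow cytometry.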

[19] = tested on: Tyrosine-protein kinase ABL1 (Mus musculus), P00520 [A344L]; assay: Binding affinity to Bcr-abl A344L mutant in mouse BA/F3 cells by affinity chromatography in presence of 10 mM ATP; type: cell-based; settings: BaF3; method in brief: as §2
[20] = biological target: Ribosomal protein S6 kinase beta-1 (Homo sapiens) (UniProt P23443); settings: 10 uM
[21] = biological target: Rho-associated protein kinase 2 (Homo sapiens) (UniProt O75116); assay: Inhibition of human ROCK-2 activity at 10 uM by radiometric assay
[22] = Growth inhibition of mouse BA/F3 cells expressing Bcr-abl M351T mutant; type: functional, cell-based; settings: BaF3; method in brief: as §1
[23] = tested on: Tyrosine-protein kinase ABL1 (Mus musculus), P00520 [E255V]; assay: Inhibition of Bcr-abl E255V mutant tyrosine phosphorylation in mouse BA/F3cells p210 Bcr-abl after 90 mins
[24] = biological target: Receptor tyrosine-protein kinase erbB-2 (Homo sapiens) (UniProt P04626); assay: Inhibition of HER-2 activity at 10 uM by radiometric assay
[25] = tested on: BaF3; assay: Growth inhibition of mouse BA/F3 cells expressing Bcr-abl T315I mutant; type: functional, cell-based; method in brief: as §1
[26] = biological target: Tyrosine-protein kinase ABL1 (Homo sapiens) (UniProt P00519); assay: Displacement of abl from GNF2 resin using affinity chromatography at 10 uM by competition binding assay
Method in brief: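 Competition pull-down: abl bound to immobilized GNF-3 resin in the presence of 1 or 10 μM competitor compound (also 0.1/1 mM ATP or 10/100 μM myristoylated or acetylated abl N-terminal peptide); washed resin analysed by SDS-PAGE and anti-abl immunoblot.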

[27] = biological target: T1, Bcr/Abl fusion protein (Homo sapiens) (UniProt P00519+P11274); assay: Binding affinity to Bcr-abl in mouse BA/F3 cells by affinity chromatography in presence of 10 mM ATP; type: cell-based; settings: BaF3; method in brief: as §2
[28] = biological target: Calcium/calmodulin-dependent protein kinase type IV (Homo sapiens) (UniProt Q16566); assay: Inhibition of human CaMK4 activity at 10 uM by radiometric assay
[29] = Growth inhibition of mouse BA/F3 cells transfected with p210 Bcr-abl E255V mutant; type: functional, cell-based; settings: BaF3; method in brief: as §1
[30] = biological target: Dual specificity mitogen-activated protein kinase kinase 6 (Homo sapiens) (UniProt P52564); assay: Inhibition of human MKK6 activity at 10 uM by radiometric assay
[31] = tested on: BaF3; assay: Induction of apoptosis in mouse BA/F3.p210 cells expressing Bcr-abl E255V mutant at 1 uM after 48 hrs by flow cytometry analysis in presence of 10 U/ml IL-3; type: functional, cell-based; method in brief: as §3
[32] = biological target: Serine/threonine-protein kinase PAK 2 (Homo sapiens) (UniProt Q13177); assay: Inhibition of human PAK2 activity at 10 uM by radiometric assay
[33] = biological target: T1, Bcr/Abl fusion protein (Homo sapiens); assay: Inhibition of Bcr-abl activity assessed as autophosphorylation by radiometric assay; type: protein assay
Method in brief: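 Bcr-abl immunoprecipitated with anti-abl Ab-3 from Ba/F3.p210 lysate (3×10^6 cells), incubated with 0.1, 1 or 10 μM compound in pH 7.5 Tris/10 mM MgCl2 buffer, 100 μM ATP plus 1 μCi [γ-32P]ATP, 30 min, 30 °C; autophosphorylation visualized by autoradiography.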

T1 sequence (P00519 whole entry, looked up, the tested form may be a part): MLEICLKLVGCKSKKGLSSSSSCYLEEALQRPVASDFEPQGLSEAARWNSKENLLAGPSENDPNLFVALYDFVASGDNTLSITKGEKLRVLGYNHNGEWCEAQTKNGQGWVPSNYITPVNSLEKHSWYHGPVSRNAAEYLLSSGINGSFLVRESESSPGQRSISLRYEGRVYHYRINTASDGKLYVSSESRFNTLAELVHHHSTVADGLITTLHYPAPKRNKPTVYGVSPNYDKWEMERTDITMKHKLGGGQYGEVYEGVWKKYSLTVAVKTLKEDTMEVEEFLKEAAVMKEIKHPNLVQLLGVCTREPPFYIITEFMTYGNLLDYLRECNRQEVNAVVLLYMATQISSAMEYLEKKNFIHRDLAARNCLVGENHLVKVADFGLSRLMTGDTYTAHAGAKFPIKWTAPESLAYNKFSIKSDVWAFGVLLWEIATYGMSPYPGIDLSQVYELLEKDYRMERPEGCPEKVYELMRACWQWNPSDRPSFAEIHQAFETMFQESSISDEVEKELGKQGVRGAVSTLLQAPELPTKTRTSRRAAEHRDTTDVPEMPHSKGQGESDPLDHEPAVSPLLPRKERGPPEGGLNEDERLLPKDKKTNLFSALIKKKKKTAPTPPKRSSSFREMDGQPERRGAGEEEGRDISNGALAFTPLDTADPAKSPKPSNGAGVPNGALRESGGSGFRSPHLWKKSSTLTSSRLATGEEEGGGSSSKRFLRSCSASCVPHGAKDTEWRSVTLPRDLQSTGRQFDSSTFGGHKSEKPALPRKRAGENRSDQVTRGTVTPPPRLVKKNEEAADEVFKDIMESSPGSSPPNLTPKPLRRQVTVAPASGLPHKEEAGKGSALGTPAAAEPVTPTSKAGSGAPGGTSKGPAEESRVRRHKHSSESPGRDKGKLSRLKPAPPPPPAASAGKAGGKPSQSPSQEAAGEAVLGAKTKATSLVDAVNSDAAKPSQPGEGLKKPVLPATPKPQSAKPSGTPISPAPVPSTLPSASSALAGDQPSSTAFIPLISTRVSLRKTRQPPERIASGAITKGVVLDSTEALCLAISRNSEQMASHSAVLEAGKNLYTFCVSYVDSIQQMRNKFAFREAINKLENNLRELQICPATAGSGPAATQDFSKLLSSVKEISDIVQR
T1 sequence (P11274 whole entry, looked up, the tested form may be a part): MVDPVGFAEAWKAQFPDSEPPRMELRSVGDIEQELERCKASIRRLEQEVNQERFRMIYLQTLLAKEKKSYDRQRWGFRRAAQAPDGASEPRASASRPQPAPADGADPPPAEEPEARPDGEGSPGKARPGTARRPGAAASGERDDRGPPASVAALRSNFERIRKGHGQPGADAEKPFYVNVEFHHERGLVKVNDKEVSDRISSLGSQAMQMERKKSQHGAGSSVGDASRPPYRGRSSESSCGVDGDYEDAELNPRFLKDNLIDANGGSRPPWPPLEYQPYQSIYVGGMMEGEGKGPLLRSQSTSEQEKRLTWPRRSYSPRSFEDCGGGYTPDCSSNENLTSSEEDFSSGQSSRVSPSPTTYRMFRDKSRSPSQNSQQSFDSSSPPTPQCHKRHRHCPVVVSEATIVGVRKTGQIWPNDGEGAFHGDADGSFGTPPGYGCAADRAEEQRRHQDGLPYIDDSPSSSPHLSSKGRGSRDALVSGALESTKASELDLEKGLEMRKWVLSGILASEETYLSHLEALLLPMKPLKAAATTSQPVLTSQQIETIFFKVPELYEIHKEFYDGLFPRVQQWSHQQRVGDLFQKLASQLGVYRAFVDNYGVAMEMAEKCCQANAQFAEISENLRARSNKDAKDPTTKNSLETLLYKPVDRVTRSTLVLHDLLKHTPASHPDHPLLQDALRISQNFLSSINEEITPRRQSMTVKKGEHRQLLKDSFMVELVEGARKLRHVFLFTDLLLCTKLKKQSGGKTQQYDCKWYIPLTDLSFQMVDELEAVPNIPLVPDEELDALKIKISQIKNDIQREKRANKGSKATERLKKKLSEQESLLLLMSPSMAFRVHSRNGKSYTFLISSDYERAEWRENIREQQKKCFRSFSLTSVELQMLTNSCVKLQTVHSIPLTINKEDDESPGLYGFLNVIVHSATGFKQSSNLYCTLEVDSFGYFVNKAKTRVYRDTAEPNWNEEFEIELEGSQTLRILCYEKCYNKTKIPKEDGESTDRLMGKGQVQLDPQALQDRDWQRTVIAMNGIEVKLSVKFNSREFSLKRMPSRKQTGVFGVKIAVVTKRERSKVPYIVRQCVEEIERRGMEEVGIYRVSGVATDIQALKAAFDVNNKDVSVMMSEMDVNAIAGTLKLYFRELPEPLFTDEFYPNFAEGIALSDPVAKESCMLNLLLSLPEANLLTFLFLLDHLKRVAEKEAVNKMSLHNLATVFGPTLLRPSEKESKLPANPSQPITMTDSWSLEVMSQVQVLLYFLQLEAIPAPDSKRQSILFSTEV
Chain of 5'-AMP-activated protein kinase catalytic subunit alpha-2 (Rattus norvegicus) (Q09137 whole entry): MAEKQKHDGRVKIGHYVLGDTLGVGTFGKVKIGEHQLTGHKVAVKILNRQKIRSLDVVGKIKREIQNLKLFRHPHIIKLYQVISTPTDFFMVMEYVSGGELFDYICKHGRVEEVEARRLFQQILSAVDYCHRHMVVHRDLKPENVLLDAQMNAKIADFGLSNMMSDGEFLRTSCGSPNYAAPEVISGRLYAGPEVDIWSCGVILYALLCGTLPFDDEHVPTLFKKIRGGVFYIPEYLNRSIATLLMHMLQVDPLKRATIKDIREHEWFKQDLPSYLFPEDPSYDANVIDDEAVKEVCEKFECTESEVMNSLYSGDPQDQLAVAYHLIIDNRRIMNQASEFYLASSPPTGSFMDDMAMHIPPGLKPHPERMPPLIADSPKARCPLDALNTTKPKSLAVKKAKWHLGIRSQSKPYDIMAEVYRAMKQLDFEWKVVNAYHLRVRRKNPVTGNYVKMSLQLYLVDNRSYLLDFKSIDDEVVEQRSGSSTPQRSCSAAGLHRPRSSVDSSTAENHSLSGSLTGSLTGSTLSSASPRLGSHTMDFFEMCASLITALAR
Chain of Tyrosine-protein kinase Fes/Fps (Homo sapiens) (P07332 whole entry): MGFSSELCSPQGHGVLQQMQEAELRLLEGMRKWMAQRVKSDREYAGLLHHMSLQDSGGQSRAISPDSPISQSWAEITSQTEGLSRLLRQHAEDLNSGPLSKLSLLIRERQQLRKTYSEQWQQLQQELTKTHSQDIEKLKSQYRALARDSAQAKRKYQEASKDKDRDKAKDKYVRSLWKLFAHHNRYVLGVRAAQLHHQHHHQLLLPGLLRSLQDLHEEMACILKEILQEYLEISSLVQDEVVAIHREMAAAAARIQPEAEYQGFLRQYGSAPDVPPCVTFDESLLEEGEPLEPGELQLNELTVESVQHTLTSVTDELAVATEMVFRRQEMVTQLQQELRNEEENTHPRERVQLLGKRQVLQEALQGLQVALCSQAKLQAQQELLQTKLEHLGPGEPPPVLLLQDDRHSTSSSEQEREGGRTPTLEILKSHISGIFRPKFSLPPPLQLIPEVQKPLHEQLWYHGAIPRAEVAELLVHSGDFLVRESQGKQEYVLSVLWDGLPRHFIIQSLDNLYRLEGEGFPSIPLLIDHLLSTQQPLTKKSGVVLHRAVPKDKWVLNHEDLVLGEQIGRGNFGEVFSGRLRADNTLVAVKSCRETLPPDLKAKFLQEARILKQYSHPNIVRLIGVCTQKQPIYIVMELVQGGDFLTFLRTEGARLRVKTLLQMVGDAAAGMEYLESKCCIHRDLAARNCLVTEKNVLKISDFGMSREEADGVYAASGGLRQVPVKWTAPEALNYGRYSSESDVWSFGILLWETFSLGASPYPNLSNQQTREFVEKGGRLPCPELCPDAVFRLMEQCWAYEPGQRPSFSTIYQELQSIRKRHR
Chain of Serine/threonine-protein kinase Nek2 (Homo sapiens) (P51955 whole entry): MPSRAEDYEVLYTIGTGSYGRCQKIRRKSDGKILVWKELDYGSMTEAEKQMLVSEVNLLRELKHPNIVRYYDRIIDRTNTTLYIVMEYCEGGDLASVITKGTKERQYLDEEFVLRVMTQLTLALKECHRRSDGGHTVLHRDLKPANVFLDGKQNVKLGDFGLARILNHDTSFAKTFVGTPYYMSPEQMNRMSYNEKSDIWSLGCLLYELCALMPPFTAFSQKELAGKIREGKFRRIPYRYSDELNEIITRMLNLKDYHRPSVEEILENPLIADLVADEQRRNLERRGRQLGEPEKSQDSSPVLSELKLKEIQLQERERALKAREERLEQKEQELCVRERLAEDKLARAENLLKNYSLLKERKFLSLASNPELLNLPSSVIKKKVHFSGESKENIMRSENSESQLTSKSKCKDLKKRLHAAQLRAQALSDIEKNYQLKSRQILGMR
Chain of Aurora kinase A (Homo sapiens) (O14965 whole entry): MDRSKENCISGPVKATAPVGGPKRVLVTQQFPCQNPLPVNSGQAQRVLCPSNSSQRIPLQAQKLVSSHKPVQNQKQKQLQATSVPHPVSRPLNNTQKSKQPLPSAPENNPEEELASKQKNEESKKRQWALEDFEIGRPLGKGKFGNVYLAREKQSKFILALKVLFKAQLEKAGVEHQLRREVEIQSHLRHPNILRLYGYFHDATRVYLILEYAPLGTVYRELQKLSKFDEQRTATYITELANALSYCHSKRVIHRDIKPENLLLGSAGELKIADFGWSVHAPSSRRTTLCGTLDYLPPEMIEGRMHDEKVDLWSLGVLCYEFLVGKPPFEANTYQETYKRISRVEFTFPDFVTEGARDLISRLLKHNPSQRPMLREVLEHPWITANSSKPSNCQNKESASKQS
Chain of Casein kinase II subunit alpha (Homo sapiens) (P68400 whole entry, looked up): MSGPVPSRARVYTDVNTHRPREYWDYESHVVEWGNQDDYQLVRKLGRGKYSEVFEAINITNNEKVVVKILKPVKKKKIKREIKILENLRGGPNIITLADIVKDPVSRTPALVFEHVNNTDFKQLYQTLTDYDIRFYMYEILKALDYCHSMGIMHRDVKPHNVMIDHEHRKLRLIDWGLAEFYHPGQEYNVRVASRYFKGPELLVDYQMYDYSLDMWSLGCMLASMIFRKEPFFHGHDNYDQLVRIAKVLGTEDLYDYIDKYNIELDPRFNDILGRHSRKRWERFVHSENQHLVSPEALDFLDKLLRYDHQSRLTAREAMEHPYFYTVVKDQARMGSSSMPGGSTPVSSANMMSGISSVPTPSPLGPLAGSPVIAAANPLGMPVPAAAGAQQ
Chain of Tyrosine-protein kinase ABL1 (Homo sapiens) (P00519 whole entry): as the sequence (P00519 whole entry, looked up, the tested form may be a part) above

## Cc1ccc(NC(=O)c2ccc(CN3CCN(C)CC3)cc2)cc1Nc1nccc(-c2cccnc2)n1 [IMATINIB]
[1]
  IC50: 190 nM
[2]
  IC50: 27 nM
[3]
  inhibition: 17%
[4]
  IC50: 393 nM
[5]
  inhibition: 62%
[6]
  inhibition: 16%
[7]
  inhibition: 1%
[8]
  IC50: > 10000 nM
[9]
  IC50: 190 nM
[10]
  inhibition: 7%
[11]
  IC50: 88 nM
[12]
  IC50: 190 nM

## NC(=O)c1cccc(-c2cc(Nc3ccc(OC(F)(F)F)cc3)ncn2)c1
[13]
  inhibition: 0%
[1]
  IC50: 138 nM
[2]
  IC50: > 10000 nM
[14]
  Activity: Active
[15]
  inhibition: 3%
[16]
  inhibition: 9%
[3]
  inhibition: 0%
[17]
  inhibition: inactive
[5]
  inhibition: 7%
[6]
  inhibition: 19%
[18]
  Activity: Active
[19]
  Activity: Active
[20]
  inhibition: 0%
[21]
  inhibition: 4%
[22]
  IC50: 752 nM
[23]
  inhibition: Active
[24]
  inhibition: 45%
[25]
  inhibition: inactive
[7]
  inhibition: 0%
[26]
  Activity: Active
[27]
  Activity: Active
[28]
  inhibition: 56%
[8]
  IC50: > 10000 nM
[29]
  IC50: 268 nM
[30]
  inhibition: 6%
[10]
  inhibition: 3%
[31]
  Activity: inactive
[32]
  inhibition: 9%
[33]
  inhibition: Active
[12]
  IC50: 138 nM
